Reference: ChEMBL document CHEMBL1142436, “Design and synthesis of 4-substituted indolo[3,2-e][1,2,3]triazolo[1,5-a]pyrimidine derivatives with antitumor activity” (2008)

Experiments:
Type in all cases: functional
[1] = tested on: SK-MEL-2; assay: Growth inhibition of human SK-MEL2 cells after 48 hrs; settings: SK-MEL-2, 48 h; for TGI: read-out: pTGI (converted)
In short: (§1)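 NCI ~60-line screen. Cells were grown in RPMI 1640 with 5% FBS and 2 mM L-glutamine and plated at 5000–40000 cells/well. After a 24 h preincubation, five drug concentrations from DMSO stocks were added for 48 h at 37 °C. Cells were TCA-fixed, stained with SRB and read at 515 nm. GI50 was taken from time-zero and control absorbances and reported as pGI50.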

[2] = tested on: NCI-H460; assay: Growth inhibition of human NCI-H460 cells after 48 hrs; settings: NCI-H460, 48 h; for TGI: read-out: pTGI (converted); in short: as §1
[3] = tested on: 786-0; assay: Growth inhibition of human 786-0 cells after 48 hrs; settings: 786-0, 48 h; for TGI: read-out: pTGI (converted); in short: as §1
[4] = tested on: T47D; assay: Growth inhibition of human T47D cells after 48 hrs; settings: for CC50: read-out: Log LC50 (the source's name) (converted); for TGI: read-out: pTGI (converted)
In short: (§2)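 NCI 60-line screen: cells in RPMI 1640 with 5% FBS and 2 mM L-glutamine, plated at 5000–40000 cells/well, grown 24 h (37 °C, 5% CO₂), then exposed to five 10-fold or ½-log dilutions (DMSO stock) for 48 h. Fixed with TCA (final 10% for adherent cells, 16% for suspension cells), then SRB stained with absorbance at 515 nm. GI50 from percentage growth relative to time-zero and control wells.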

[5] = tested on: HOP-62; assay: Growth inhibition of human HOP62 cells after 48 hrs; settings: HOP-62, 48 h; for TGI: read-out: pTGI (converted); in short: as §1
[6] = tested on: PC-3; assay: Growth inhibition of human PC3 cells after 48 hrs; settings: PC-3, 48 h; for TGI: read-out: pTGI (converted); in short: as §1
[7] = tested on: NCI/ADR-RES; assay: Growth inhibition of human NCI/ADR-RES cells after 48 hrs; settings: for TGI: read-out: pTGI (converted); in short: as §1
[8] = tested on: A549; assay: Growth inhibition of human A549 cells after 48 hrs; settings: A549, 48 h; for CC50: read-out: Log LC50 (the source's name) (converted); for TGI: read-out: pTGI (converted); in short: as §1
[9] = tested on: UO-31; assay: Growth inhibition of human UO31 cells after 48 hrs; settings: UO-31, 48 h; for TGI: read-out: pTGI (converted); in short: as §2
[10] = tested on: K562; assay: Growth inhibition of human K562 cells after 48 hrs; settings: K562, 48 h; for TGI: read-out: pTGI (converted); in short: as §1
[11] = tested on: BT-549; assay: Growth inhibition of human BT549 cells after 48 hrs; settings: BT-549, 48 h; in short: as §1
[12] = tested on: SK-OV-3; assay: Growth inhibition of human SKOV3 cells after 48 hrs; settings: SK-OV-3, 48 h; for TGI: read-out: pTGI (converted); in short: as §2
[13] = tested on: SR; assay: Growth inhibition of human SR cells after 48 hrs; in short: as §2
[14] = tested on: COLO 205; assay: Growth inhibition of human COLO205 cells after 48 hrs; settings: COLO 205, 48 h; for TGI: read-out: pTGI (converted); in short: as §1
[15] = tested on: HCT-15; assay: Growth inhibition of human HCT15 cells after 48 hrs; settings: HCT-15, 48 h; for TGI: read-out: pTGI; in short: as §1
[16] = tested on: SW-620; assay: Growth inhibition of human SW620 cells after 48 hrs; settings: SW-620, 48 h; for TGI: read-out: pTGI (converted); in short: as §2
[17] = tested on: OVCAR-3; assay: Growth inhibition of human OVCAR-3 cells after 48 hrs; settings: OVCAR-3, 48 h; for TGI: read-out: pTGI (converted); in short: as §1
[18] = tested on: MDA-MB-435; assay: Growth inhibition of human MDA-MB435 cells after 48 hrs; settings: MDA-MB-435, 48 h; for TGI: read-out: pTGI (converted); in short: as §1
[19] = tested on: SN12C; assay: Growth inhibition of human SN12C cells after 48 hrs; settings: for TGI: read-out: pTGI (converted); in short: as §2
[20] = tested on: ACHN; assay: Growth inhibition of human ACHN cells after 48 hrs; settings: for TGI: read-out: pTGI (converted); in short: as §1
[21] = tested on: HCC 2998; assay: Growth inhibition of human HCC2998 cells after 48 hrs; settings: HCC 2998, 48 h; for TGI: read-out: pTGI (converted); in short: as §1
[22] = Growth inhibition of human HS578T cells after 48 hrs; settings: Hs-578T; for TGI: read-out: pTGI (converted); in short: as §1
[23] = tested on: OVCAR-4; assay: Growth inhibition of human OVCAR4 cells after 48 hrs; settings: OVCAR-4, 48 h; in short: as §1
[24] = tested on: SK-MEL-28; assay: Growth inhibition of human SK-MEL28 cells after 48 hrs; settings: SK-MEL-28, 48 h; in short: as §1
[25] = tested on: SNB-75; assay: Growth inhibition of human SNB75 cells after 48 hrs; settings: SNB-75, 48 h; in short: as §2

Cn1c2ccccc2c2c(=O)n(CCCC(=O)NCC(=O)N(C(=O)NC3CCCCC3)C3CCCCC3)c3c(-c4ccccc4)nnn3c21
GI50 [1]: 33.1 µM | LC50 [1]: > 100 µM | TGI [1]: > 100 µM | GI50 [2]: 32.4 µM | LC50 [2]: > 100 µM | TGI [2]: > 100 µM | GI50 [3]: 18.6 µM | LC50 [3]: > 100 µM | TGI [3]: 44.7 µM | CC50 [4]: > 100 µM | TGI [4]: > 100 µM | GI50 [5]: 15.1 µM | LC50 [5]: 87.1 µM | TGI [5]: 36.3 µM | GI50 [6]: 22.9 µM | LC50 [6]: > 100 µM | TGI [6]: > 100 µM | GI50 [7]: 15.5 µM | LC50 (concentration killing 50% of cells) [7]: 72.4 µM | TGI [7]: 33.9 µM | GI50 [8]: 38 µM | CC50 [8]: > 50.1 µM | TGI [8]: > 50.1 µM | GI50 [9]: 31.6 µM | LC50 [9]: > 100 µM | TGI [9]: > 100 µM | GI50 [10]: 22.9 µM | LC50 [10]: > 50.1 µM | TGI [10]: > 100 µM | GI50 [11]: 26.9 µM | LC50 [12]: 33.9 µM | TGI [12]: 18.6 µM | GI50 [13]: 3.02 µM | LC50 [13]: 8.51 µM | TGI ([13]; read-out: pTGI (converted)): 5.13 µM | GI50 [14]: 2.82 µM | LC50 [14]: > 100 µM | TGI [14]: > 100 µM | GI50 [15]: 10.7 µM | LC50 [15]: > 100 µM | TGI [15]: > 100 µM | GI50 [16]: 3.8 µM | LC50 (lethal concentration, 50% cell kill) [16]: > 100 µM | TGI [16]: > 100 µM | GI50 [17]: 19.5 µM | LC50 [17]: > 100 µM | TGI [17]: 95.5 µM | GI50 [18]: 25.1 µM | LC50 [18]: > 100 µM | TGI [18]: > 100 µM | GI50 [19]: 19.5 µM | LC50 [19]: > 100 µM | TGI [19]: 50.1 µM | GI50 [20]: 26.3 µM | LC50 [20]: > 100 µM | TGI [20]: > 100 µM | GI50 [21]: 10.2 µM | LC50 [21]: 70.8 µM | TGI [21]: 26.9 µM | GI50 [22]: 9.33 µM | LC50 (50% lethal concentration) [22]: > 100 µM | TGI [22]: > 100 µM

CCOC(=O)CNC(=O)CCCn1c(=O)c2c3ccccc3n(C)c2n2nnc(-c3ccccc3)c12
GI50 [1]: 9.55 µM | LC50 [1]: > 50.1 µM | TGI [1]: 28.8 µM | GI50 [23]: > 50.1 µM | LC50 [23]: > 50.1 µM | TGI ([23]; read-out: pTGI (converted)): > 50.1 µM | GI50 [2]: > 50.1 µM | LC50 [2]: > 50.1 µM | TGI [2]: > 50.1 µM | GI50 [3]: 5.13 µM | LC50 [3]: > 50.1 µM | TGI [3]: 17.4 µM | GI50 [4]: 43.7 µM | CC50 [4]: > 50.1 µM | TGI [4]: > 50.1 µM | GI50 [5]: 5.89 µM | LC50 [5]: > 50.1 µM | TGI [5]: 17.8 µM | GI50 [6]: 8.51 µM | LC50 [6]: > 50.1 µM | TGI [6]: > 50.1 µM | GI50 [7]: > 50.1 µM | LC50 (concentration killing 50% of cells) [7]: > 50.1 µM | TGI [7]: > 50.1 µM | GI50 [8]: 33.1 µM | CC50 [8]: > 50.1 µM | TGI [8]: > 50.1 µM | GI50 [9]: 47.9 µM | LC50 [9]: > 50.1 µM | TGI [9]: > 50.1 µM | GI50 [10]: 4.68 µM | LC50 [10]: > 50.1 µM | TGI [10]: > 50.1 µM | GI50 [12]: 6.76 µM | LC50 [12]: > 50.1 µM | TGI [12]: 43.7 µM | GI50 [24]: > 50.1 µM | LC50 [24]: > 50.1 µM | TGI ([24]; read-out: pTGI (converted)): > 50.1 µM | GI50 [14]: > 50.1 µM | LC50 [14]: > 50.1 µM | TGI [14]: > 50.1 µM | GI50 [15]: > 50.1 µM | LC50 [15]: > 50.1 µM | TGI [15]: > 50.1 µM | GI50 [16]: > 50.1 µM | LC50 (lethal concentration, 50% cell kill) [16]: > 50.1 µM | TGI [16]: > 50.1 µM | GI50 [17]: 12.6 µM | LC50 [17]: > 50.1 µM | TGI [17]: 49 µM | GI50 [25]: 1.12 µM | LC50 [25]: 17 µM | GI50 [18]: > 50.1 µM | LC50 [18]: 39.8 µM | TGI [18]: 20 µM | GI50 [19]: > 50.1 µM | LC50 [19]: > 50.1 µM | TGI [19]: > 50.1 µM | GI50 [20]: 9.33 µM | LC50 [20]: > 50.1 µM | TGI [20]: 33.9 µM | GI50 [21]: > 50.1 µM | LC50 [21]: > 50.1 µM | TGI [21]: > 50.1 µM | GI50 [22]: 4.47 µM | LC50 (50% lethal concentration) [22]: > 50.1 µM | TGI [22]: > 50.1 µM
